Compound activity deposited in PubChem by The Scripps Research Institute Molecular Screening Center.
The list is not random: actives were taken first. Their share in the collection is about 2.6%.
PRMT1 inh = inhibitors of human PRMT1. Q99873. recombinant PRMT1, activity-based probe fluorescence polarization. inhibition, % at 2.79 µM. 370,000 compounds, 1.3% hits. AID 652257;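 active = inhibition above about 21% made by adding two undisclosed values, limit read from the data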
TCR-CD3 inh = blocks the human TCR-CD3 interaction; TAMRA-labeled TCR probe fluorescence, biochemical; 360,000 compounds, 0.37% hits; inhibition, % at 9.4 µM; in the data active = inhibition above about 19%;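 note: recombinant mutant TCR 2C K166C tagged with TAMRA read by polarization; 0% = receptor in buffer alone and 100% = receptor with positive control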
SIAE inh = inhibitors of human sialic acid acetylesterase SIAE; Q9HAT2; SIAE FP-Rh probe binding, fluorescence polarization; inhibition, % at 9.66 µM; 370,000 compounds, 0.69% hits;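 active = inhibition above a cutoff: mean of compounds within the control limits plus 3 SD of those, cut at about 17% in these data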;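 note: 0% = plate median of compound wells and 100% = probe without SIAE protein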
Target sequence (Q9HAT2 whole entry, looked up): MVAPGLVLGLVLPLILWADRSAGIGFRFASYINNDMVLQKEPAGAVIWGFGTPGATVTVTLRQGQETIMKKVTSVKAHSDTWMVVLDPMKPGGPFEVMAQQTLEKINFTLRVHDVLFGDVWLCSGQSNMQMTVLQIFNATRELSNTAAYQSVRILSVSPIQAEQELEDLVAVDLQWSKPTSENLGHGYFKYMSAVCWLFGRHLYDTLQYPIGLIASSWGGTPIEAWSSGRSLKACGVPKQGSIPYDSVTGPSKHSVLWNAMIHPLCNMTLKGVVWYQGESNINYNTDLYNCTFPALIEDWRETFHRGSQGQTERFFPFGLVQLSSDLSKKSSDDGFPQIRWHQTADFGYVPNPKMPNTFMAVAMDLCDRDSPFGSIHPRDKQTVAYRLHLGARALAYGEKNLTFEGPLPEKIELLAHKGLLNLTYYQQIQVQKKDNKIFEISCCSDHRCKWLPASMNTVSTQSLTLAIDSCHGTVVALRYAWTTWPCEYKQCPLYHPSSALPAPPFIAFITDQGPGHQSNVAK
HTRA1 inhibitor = inhibitors of human serine peptidase HTRA1; Q92743; recombinant HTRA1, FP-rhodamine activity-based probe, fluorescence polarization; inhibition, % at 5.96 µM; 340,000 compounds, 0.5% hits; AID 504803; in the data active = inhibition above about 36%;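 note: 0% = enzyme with DMSO and 100% = wells lacking enzyme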
ABHD4 inh = inhibitors of mouse ABHD4. Q8VD66. 370,000 compounds, 0.54% hits. purified mABHD4, FP-Rh probe fluorescence polarization. inhibition, % at 8.92 µM;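 active = inhibition exceeding the mean over every tested compound plus 3 SD, cut at about 30% in these data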;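 note: 0% = plate median of compound wells and 100% = S159A mutant with DMSO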
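Material: mouse ABHD4 enzyme, wild type; Benchmarks: S159A mutant high control, sample median low control; Buffer or medium: HEPES pH 7.0, NaCl, Pluronic buffer; Signal: fluorescence polarization; Read-out: percent inhibition of probe binding, normalized to plate controls; Timing: pre-incubation 45 min, probe exposure 60 min, at 25 °C; Dosing: 8.92 µM, single dose.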
mABHD4 conf = confirmation of mouse ABHD4 inhibitors; AID 720658; shares compounds with ABHD4 inh; 1,800 compounds, 55% hits; purified mABHD4, FP-Rh probe fluorescence polarization; inhibition, % at 8.92 µM;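 active = mean inhibition across replicates above the hit cutoff set in the primary screen, cut at about 30% in these data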;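 note: 0% = wild-type ABHD4 with DMSO and 100% = catalytically dead S159A mutant with DMSO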
An asterisk follows results filed as active; / = no result given; ! = not active in a repeat.

SMILES	PRMT1 inh	TCR-CD3 inh	SIAE inh	HTRA1 inhibitor	ABHD4 inh	mABHD4 conf
CC1(C)Cc2c(c(-c3ccco3)nc3sc4c(NCCCO)ncnc4c23)CO1	18	5	-14	-9	-11	/
CSC1=N/C(=C\c2ccc(C)s2)C(=O)S1	0	-1	-5	-1	5	/
CCOC(=O)c1cnc(SCC(=O)OCC(=O)N(CC)C2CCS(=O)(=O)C2)nc1N (stereo not given)	-1	0	4	-1	-3	/
CCCCN1CCS(=O)(=O)N(Cc2cn(Cc3ccccc3Br)nn2)C(C(=O)OC)C1 (stereo not given)	-3	/	2	/	0	/
O=C(CN1CCOCC1)OCCCC1CCCCC1	-1	2	4	-1	-2	/
N#CCC(=O)Nc1ccc(C(=O)OCC(=O)Nc2ccccc2Sc2ccccc2)cc1	1	9	8	/	52*	-77
O=C1C(Cl)=C(NCCCO)C(=O)c2ccccc21	3	-5	6	4	-7	/
CCN(CC)c1ccc(/C=N/Nc2nc3ccccc3[nH]2)c(O)c1	0	-3	28*	17	31*	80*
CCOC(=O)[C@]12CCCC=C1N(CCCOC)C(=O)[C@@H]2CC(=O)NCc1ccc(C)o1	0	/	-7	/	-5	/
CNC[C@H](Cc1ccccc1)NC[C@@H](Cc1cccc2ccccc12)NCCc1ccc(C)cc1	5	2	0	1	49*	49*
CCC(=O)Nc1ccc(NC(=S)NC(=O)/C=C/c2ccco2)cc1	8	-2	14	-4	14	/
CCOc1ccc(N2C(=O)CC(N3CCN(c4ccc([N+](=O)[O-])cc4)CC3)C2=O)cc1 (stereo not given)	10	-3	2	1	5	/
O=C(NCCN1CCC(Cc2ccccc2)CC1)C1CCCN(S(=O)(=O)c2cccs2)C1 (stereo not given)	-4	/	0	/	4	/
COc1ccc(Oc2coc3cc(OC(=O)N4CCOCC4)ccc3c2=O)cc1	1	-4	-7	-2	-5	/
CCOC(=O)Cc1cc(=O)n2[nH]cc(-c3cccc(Br)c3)c2n1	-1	1	-1	5	32*	22
COc1ccc(CN2CCC(CNC(=O)NC3CCCC3)CC2)cc1	-2	/	3	/	5	/
COc1cc(OC)cc(-c2nc(-c3ccccc3OC)no2)c1	0	-4	2	0	2	/
Cc1nc(NC(=O)COc2ccccc2)sc1C(=O)Nc1ccccc1	3	-3	0	-32	49*	50*
COc1ccc(C(=O)Oc2cc(N)n(S(=O)(=O)c3ccc(C)cc3)n2)cc1	0	5	0	17	-4	/
CCCCOc1cccc(OCC(=O)Nc2nc3ccccc3[nH]2)c1	1	2	-3	-7	43*	26
COC[C@H]1O[C@]2(c3ccccc3)CO[C@H]1[C@@H](/C=C/c1ccccc1)C2	-3	/	-2	/	-5	/
O=C1CCC[C@H]2C[C@H](NCc3ccc(F)cc3F)CC[C@]23CCCN13	5	/	0	/	1	/
C=CCN1C(=O)[C@@H](CC(=O)NCCC(C)C)[C@]2(C(=O)OCC)CCCCC/C=C/12	5	/	2	/	2	/
CC1CCN(c2ccc(C(=O)O)cc2NS(=O)(=O)c2ccc(Br)cc2)CC1	3	-3	7	-10	39*	31*
O=C(CSc1n[nH]c(=O)[nH]c1=O)Nc1ccc2c(c1)C(=O)c1ccccc1C2=O	5	16	-3	5	38*	56*
SMILES	PRMT1 inh	TCR-CD3 inh	SIAE inh	HTRA1 inhibitor	ABHD4 inh	mABHD4 conf
Cc1cccc(NC(=S)NNC(=O)c2cccc([N+](=O)[O-])c2)c1	-1	3	6	2	7	/
CCCc1cc(=O)[nH]c(SCC(=O)NC2CCCCC2)n1	-1	6	2	7	93*	-3
OC(CNCCC1C=Nc2ccccc21)Cn1c2ccc(Cl)cc2c2cc(Cl)ccc21 (stereo not given)	1	18	27*	-19	34*	44*
COc1cc(NC(=O)Nc2nc(C(N)Cc3ccc(C(F)(F)F)cc3)cs2)cc(OC)c1OC (stereo not given)	-1	-14	-21	/	44*	39*
CC1(C)CC(=O)C2=C(C1)NC1=C(C(=O)c3ccccc31)C2c1ccccc1 (stereo not given)	13	-7	12	32	51*	47*
CCc1ccc2c(c1)/C(=C/C(=O)c1cccs1)C(=O)N2	11	6	11	-7	37*	56*
COC(=O)C[C@H]1CC[C@@H]2[C@@H](COc3ccc(NC(=O)c4ccno4)cc3C(=O)N2C)O1	3	/	-1	/	-2	/
CN(C)c1ccc(NC(=O)NC2CCCCN(Cc3cccc(Cl)c3)C2=O)cc1 (stereo not given)	1	/	-10	/	11	/
CCn1cc(C(=O)NC(C)C)c(=O)c2cc(F)c(N3CCN(C(=O)c4ccco4)CC3)cc21	-2	-1	-3	-6	-2	/
Cc1cc2ccccn2c1C(=O)c1ccc(NN)c([N+](=O)[O-])c1	14	-2	8	-1	33*	17
CCCOc1cccc(OCC(=O)Nc2nc3ccccc3[nH]2)c1	9	-4	-3	-6	31*	26
Cc1cc(C(C)(C)CC(C)(C)C)ccc1OCCOCC[N+](C)(C)Cc1ccccc1	0	5	3	25	36*	45*
COc1cc(OC)cc(C(=O)Nc2nc(CC(=O)NCc3ccc(F)cc3)cs2)c1	1	-8	0	-45	43*	35*
C/C(=N\Nc1ccc(C(=O)O)cc1)c1ccc2c(c1)Nc1ccccc1S2	3	0	16	35	43*	77*
COc1ccc(CCC(=O)OCc2csc(CC(=O)Nc3ccccc3C)n2)cc1	-3	1	-4	-10	36*	19
OC(c1ccccc1)(c1ccccc1)C1CCN(CCCOc2ccc(-c3ccc(F)cc3F)cc2)CC1	2	1	-1	/	26	/
Cc1nn(-c2ccccc2)c(N2CCCC2)c1/C=N/NC(=S)Nc1ccccc1C(F)(F)F	-1	-2	6	-2	54*	57*
COc1cc(/C=N/NC(=S)NC2CC3C=CC2C3)cc(OC)c1OC (stereo not given)	-3	-7	12	/	30*	38*
O=C1Cc2cc(S(=O)(=O)N3CCN(c4ccc(C(=O)O)cc4)CC3)ccc2N1	11	3	-4	/	33*	10
CCOC(=O)c1c(NC(=O)c2ccco2)sc2c1CCCC2	0	4	-1	-2	-5	/
Cc1ccc(/C=N/Nc2cc(C)nc(NCc3ccccc3)n2)cc1	-7	-3	1	-23	34*	60*
CCc1noc(C)c1C(=O)N(C)CC(=O)Nc1ccc(Br)cc1C	2	-2	2	-2	41*	2
COC(=O)c1c(C)oc2ccc(OC(=O)N3CCOCC3)cc12	-2	5	1	-4	20	/
